Measurements from ChEMBL document CHEMBL4673287, “Synthesis and biological evaluation of novel antipsychotic trans-4-(2-(1,2,4,5-tetrahydro-3H-benzo[d]azepin-3-yl)ethyl)cyclohexan-1-amine derivatives targeting dopamine/serotonin receptor subtypes” (Bioorg Med Chem Lett, 2021).

Key:
[1] = molecular target: T1, Adrenergic receptor alpha-1 (Rattus norvegicus, UniProt P15823+P23944+P43140); test: Displacement of [3H]-prazosin from adrenergic alpha1 in rat cerebral cortex; type: tissue-based
T1 sequence (P15823 whole entry): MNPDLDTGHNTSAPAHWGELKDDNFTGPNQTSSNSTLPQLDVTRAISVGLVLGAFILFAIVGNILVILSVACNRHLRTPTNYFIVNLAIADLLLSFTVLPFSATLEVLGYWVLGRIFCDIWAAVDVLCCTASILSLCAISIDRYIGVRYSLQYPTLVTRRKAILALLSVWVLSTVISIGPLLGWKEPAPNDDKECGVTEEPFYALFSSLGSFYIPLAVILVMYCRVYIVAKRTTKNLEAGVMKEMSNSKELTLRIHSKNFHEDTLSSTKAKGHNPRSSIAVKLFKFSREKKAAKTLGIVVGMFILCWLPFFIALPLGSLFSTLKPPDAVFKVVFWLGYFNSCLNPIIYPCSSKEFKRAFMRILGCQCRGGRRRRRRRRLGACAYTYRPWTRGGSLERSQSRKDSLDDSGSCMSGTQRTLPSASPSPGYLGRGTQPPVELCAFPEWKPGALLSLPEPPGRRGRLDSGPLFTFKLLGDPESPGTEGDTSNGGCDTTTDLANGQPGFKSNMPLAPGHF
T1 sequence (P23944 whole entry): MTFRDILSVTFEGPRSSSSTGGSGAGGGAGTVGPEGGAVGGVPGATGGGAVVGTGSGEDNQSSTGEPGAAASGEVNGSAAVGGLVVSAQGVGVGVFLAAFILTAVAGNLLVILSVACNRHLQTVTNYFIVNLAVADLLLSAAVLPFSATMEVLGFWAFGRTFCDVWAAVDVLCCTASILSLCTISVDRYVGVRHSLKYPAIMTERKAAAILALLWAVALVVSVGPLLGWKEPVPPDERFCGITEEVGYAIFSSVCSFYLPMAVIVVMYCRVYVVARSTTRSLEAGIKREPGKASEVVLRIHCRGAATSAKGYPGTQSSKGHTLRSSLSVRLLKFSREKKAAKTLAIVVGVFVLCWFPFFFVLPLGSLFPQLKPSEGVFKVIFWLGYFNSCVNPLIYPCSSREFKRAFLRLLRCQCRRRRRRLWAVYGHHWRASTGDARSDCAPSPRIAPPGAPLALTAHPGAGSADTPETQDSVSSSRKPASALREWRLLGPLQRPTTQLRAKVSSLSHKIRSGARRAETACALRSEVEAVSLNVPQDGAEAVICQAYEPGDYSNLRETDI
T1 sequence (P43140 whole entry): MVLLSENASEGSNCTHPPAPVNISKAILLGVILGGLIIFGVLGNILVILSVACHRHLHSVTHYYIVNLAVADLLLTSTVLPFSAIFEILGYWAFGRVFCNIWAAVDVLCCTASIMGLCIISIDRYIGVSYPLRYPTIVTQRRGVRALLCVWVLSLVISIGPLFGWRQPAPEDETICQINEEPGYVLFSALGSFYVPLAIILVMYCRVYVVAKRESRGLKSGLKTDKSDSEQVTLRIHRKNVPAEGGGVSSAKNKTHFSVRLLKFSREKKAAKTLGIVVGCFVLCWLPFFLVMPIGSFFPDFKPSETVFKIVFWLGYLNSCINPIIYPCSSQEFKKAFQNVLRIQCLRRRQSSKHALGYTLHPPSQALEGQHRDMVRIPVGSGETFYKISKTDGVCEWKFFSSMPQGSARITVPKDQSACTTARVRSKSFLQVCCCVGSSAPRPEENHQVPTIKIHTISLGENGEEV
In short: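 Eight-concentration displacement curves, two independent experiments in duplicate, value is the mean Ki.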

[2] = test system: Rattus norvegicus; test: Antipsychotic activity in orally dosed Sprague-Dawley rat assessed as inhibition of PCP-induced hyperactivity administered 20 mins before PCP stimulation and measured after 1 hr; type: functional, organism-based; details: dose 1-10 mg/kg, time 80.0 min
In short: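 Male Sprague-Dawley rats dosed orally 20 min before PCP (5 mg/kg) injection. Locomotor activity recorded for 1 h after PCP, read as total travel distance. Mean ± standard error of the mean, n = 8-10 per group.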

[3] = molecular target: T2, Adrenergic receptor alpha-1 (Homo sapiens, UniProt P35348+P25100+P35368); test: Binding affinity to adrenergic alpha1 receptor (unknown origin); type: protein assay
T2 sequence (P35348 whole entry): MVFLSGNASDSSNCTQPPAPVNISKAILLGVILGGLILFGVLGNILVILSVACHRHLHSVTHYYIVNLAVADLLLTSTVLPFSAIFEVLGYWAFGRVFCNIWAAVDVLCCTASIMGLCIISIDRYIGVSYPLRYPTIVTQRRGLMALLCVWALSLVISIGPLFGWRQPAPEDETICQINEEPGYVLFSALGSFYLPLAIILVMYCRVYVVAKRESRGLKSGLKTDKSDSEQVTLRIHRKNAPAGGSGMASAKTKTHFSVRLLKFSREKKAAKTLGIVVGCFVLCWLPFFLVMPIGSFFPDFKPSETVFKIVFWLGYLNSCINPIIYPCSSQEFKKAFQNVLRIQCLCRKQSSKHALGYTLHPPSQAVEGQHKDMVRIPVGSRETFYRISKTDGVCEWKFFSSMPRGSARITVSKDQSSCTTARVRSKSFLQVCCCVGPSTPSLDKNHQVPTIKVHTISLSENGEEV
T2 sequence (P25100 whole entry): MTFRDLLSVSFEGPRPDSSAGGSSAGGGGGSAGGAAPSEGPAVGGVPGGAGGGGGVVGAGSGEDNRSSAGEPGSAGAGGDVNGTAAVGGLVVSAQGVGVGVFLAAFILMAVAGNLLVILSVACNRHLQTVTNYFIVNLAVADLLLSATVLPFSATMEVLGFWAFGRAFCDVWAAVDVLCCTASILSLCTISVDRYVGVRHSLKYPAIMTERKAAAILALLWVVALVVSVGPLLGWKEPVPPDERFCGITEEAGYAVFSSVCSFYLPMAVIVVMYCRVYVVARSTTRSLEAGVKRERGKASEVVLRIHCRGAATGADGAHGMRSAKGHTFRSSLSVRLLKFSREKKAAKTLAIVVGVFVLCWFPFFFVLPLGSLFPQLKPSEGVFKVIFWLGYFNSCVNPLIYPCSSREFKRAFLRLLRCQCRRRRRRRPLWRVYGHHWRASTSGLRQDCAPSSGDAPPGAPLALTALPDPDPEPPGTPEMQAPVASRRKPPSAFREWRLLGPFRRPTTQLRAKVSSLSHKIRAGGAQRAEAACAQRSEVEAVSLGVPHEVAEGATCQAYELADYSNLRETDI
T2 sequence (P35368 whole entry): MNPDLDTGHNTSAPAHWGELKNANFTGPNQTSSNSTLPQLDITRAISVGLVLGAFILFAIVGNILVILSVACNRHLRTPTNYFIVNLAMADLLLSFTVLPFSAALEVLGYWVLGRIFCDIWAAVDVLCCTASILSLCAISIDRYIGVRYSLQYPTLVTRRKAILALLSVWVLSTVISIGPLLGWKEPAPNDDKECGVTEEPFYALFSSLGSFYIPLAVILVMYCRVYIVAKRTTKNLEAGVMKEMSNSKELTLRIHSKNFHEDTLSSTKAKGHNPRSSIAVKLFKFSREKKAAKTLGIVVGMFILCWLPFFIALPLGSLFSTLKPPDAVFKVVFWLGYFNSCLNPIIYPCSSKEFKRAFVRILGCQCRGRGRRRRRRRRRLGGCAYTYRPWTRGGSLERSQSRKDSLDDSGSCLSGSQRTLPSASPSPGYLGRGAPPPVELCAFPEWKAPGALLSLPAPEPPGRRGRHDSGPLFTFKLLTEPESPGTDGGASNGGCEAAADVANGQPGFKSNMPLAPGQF

Ki [1] [nM] | Ki [3] [nM] | SMILES | Activity [2]
155 |  | CN(C)C(=O)N[C@H]1CC[C@H](CCN2CCN(c3cccc(Cl)c3Cl)CC2)CC1 [CARIPRAZINE] | Dose-dependent effect
 | 1.2 | CN1CC2c3ccccc3Oc3ccc(Cl)cc3C2C1 (stereo not drawn) [ASENAPINE] | 
